# pIC50, pKi: −log10 of the molar value. The source made the active and inactive calls.
# Key:
# Candida albicans = assay: Minimum inhibitory concentration evaluated against Candida albicans; type: functional
# Dihydrofolate reductase [1] = biological target: T1, Dihydrofolate reductase (Candida albicans, UniProt P22906); assay: Inhibition of Dihydrofolate reductase enzyme from Candida albicans
# T1 sequence (P22906 whole entry): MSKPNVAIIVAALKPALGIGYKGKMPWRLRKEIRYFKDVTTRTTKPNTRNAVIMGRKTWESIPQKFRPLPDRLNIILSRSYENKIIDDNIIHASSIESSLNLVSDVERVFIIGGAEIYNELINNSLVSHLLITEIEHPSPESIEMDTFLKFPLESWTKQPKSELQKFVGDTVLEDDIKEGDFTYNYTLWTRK
# HCT-8 [2] = assay: Activity was evaluated against HCT-8 tumor cells; type: functional, cell-based; conditions: Homo sapiens
# Outline: (§1)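 Cytotoxicity was read by MTT dye reduction for suspension cultures or sulforhodamine B for monolayer cultures. For reversal of multidrug resistance, reserpine was added as reversing agent ([…] as printed).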
# Mus musculus [3] = species: Mus musculus
# Dihydrofolate reductase [4] = biological target: T2, Dihydrofolate reductase (Homo sapiens, UniProt P00374); assay: Inhibition of human recombinant Dihydrofolate reductase enzyme
# T2 sequence (P00374 whole entry): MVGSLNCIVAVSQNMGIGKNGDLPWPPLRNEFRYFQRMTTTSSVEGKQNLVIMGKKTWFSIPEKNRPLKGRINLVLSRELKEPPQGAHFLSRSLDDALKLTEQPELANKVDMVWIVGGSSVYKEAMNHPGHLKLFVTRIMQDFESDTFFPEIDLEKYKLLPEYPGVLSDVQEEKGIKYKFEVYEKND
# Mus musculus [5] = species: Mus musculus; assay: Effect on Pneumocystis carinii pneumonia in SCID mice; type: functional
# Outline: (§2)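 SCID mice (10-11/group) were dosed prophylactically once daily from day 1 postinfection, 42 doses. Test drug in D5W was given ip, then leucovorin 12 mg/kg sc 30 min later. Trimethoprim 50 mg/kg plus sulfamethoxazole 250 mg/kg was given orally, and controls received D5W ip and sc. Lung impression smears were taken 24 h after the last dose and stained by immunofluorescence. Infection was scored 0-4 semilogarithmically, reported as mean ± SEM and as infected/total mice.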
# Mus musculus [6] = species: Mus musculus; assay: Number of mice infected to tat of total number of mice ([…]/[…]); type: functional, organism-based
# A549 = assay: Cytotoxic activity evaluated against A549 tumor cells; conditions: Homo sapiens
# [7] = Cytotoxic activity was evaluated against Daoy tumor cells; type: functional, cell-based; conditions: Homo sapiens; outline: as §1
# D54 cell line = assay: Cytotoxic Activity was evaluated against D54 tumor cells; type: functional, cell-based; conditions: Homo sapiens; outline: as §1
# NCI-H460 = assay: Cytotoxic Activity was evaluated against H460 tumor cells; type: functional, cell-based; conditions: Homo sapiens; outline: as §1
# HCT-8 [8] = assay: Cytotoxic Activity was evaluated against HCT-8 tumor cells; type: functional, cell-based; conditions: Homo sapiens; outline: as §1
# [9] = Cytotoxic activity was evaluated against L tumor cells; type: functional, cell-based; conditions: Mus musculus; outline: as §1
# Mus musculus [10] = assay: Effect on life span of mice with intracranially implanted P388 Leukemic cells; type: functional
# Outline: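 CDF-1 female mice (18–20 g, 5 or 8/group); P388 leukemia, maintained by in vivo serial passage, implanted intracranially at 1 × 10^5 cells. Treatment started 24 h later; test agents suspended in 0.5% carboxymethyl cellulose plus 1% Tween 80, given sc or ip qd × 10. Read-out was percent increase in life span versus controls.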
# Mus musculus [11] = assay: Effect on life span of mice with intraperitoneally implanted P388 Leukemic cells; type: functional
# Outline: (§3)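 CDF-1 female mice (18–20 g, 5 or 8/group); P388 or P388/ADR cells implanted ip at 1 × 10^6 cells. Dosing began 24 h later; agents suspended in 0.5% carboxymethyl cellulose plus 1% Tween 80, given sc or ip qd × 10. Read-out was percent increase in life span.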
# Mus musculus [12] = assay: Effect on life span of mice with intraperitoneally implanted P388/ADR Leukemic cells; type: functional; outline: as §3
# Mus musculus [13] = species: Mus musculus; assay: Effect on Pneumocystis carinii pneumonia in SCID mice in presence of leucovorin; type: functional; outline: as §2
# Mus musculus [14] = species: Mus musculus; assay: Number of mice infected to that of total number of mice ([…]/[…]); type: functional, organism-based
# P388 = assay: Cytotoxic activity was evaluated against P388D1 tumor cells; type: functional, cell-based; conditions: Mus musculus; outline: as §1
# U373 MG = assay: Cytotoxic activity was evaluated against U373MG tumor cells; type: functional, cell-based, U-373MG ATCC; conditions: Homo sapiens; outline: as §1
# U-87 MG = assay: Cytotoxic activity was evaluated against U87MG tumor cells; type: functional, cell-based, U-87MG ATCC; conditions: Homo sapiens; outline: as §1
# Vero = assay: Cytotoxic Activity was evaluated against Vero tumor cells; type: functional, cell-based; conditions: Chlorocebus sabaeus; outline: as §1
Structure (SMILES),MIC (Candida albicans),pKi (Dihydrofolate reductase [1]),pIC50 (HCT-8 [2]),pKi (Dihydrofolate reductase [4]),other results
COc1cc(Cc2cnc(N)nc2N)cc(OC)c1OC,–,–,–,–,No. of mice infected /total (Mus musculus [3]): Partially active
Nc1nc(N)c2c(ccc3[nH]ccc32)n1,0.8 µg/mL,7.64,5.84,9.00,–
Nc1nc(=O)c2c([nH]1)NCC(CNc1ccc(C(=O)N[C@@H](CCC(=O)O)C(=O)O)cc1)N2C=O (stereo partly specified) [LEUCOVORIN],–,–,–,–,Infection score (Mus musculus [5]): 3; No. of mice infected /total (Mus musculus [6]): Number of mice infected to tat of total number of mice ([…]/[…])
COc1ccc(OC)c(Cc2cnc3nc(N)nc(N)c3c2C)c1 [PIRITREXIM],> 10 µg/mL,8.72,–,10.60,pIC50 (A549): 7.62; pIC50 [7]: 7.15; pIC50 (D54 cell line): 6.64; pIC50 (NCI-H460): 6.59; pIC50 (HCT-8 [8]): 7.17; pIC50 [9]: 7.12; Increase in life-span (Mus musculus [10]): 0%; Increase in life-span (Mus musculus [11]): 40%; Increase in life-span (Mus musculus [12]): -5%; Infection score (Mus musculus [13]): 3.27; No. of mice infected /total (Mus musculus [14]): Number of mice infected to that of total number of mice ([…]/[…]); pIC50 (P388): 7.68; pIC50 (U373 MG): 7.26; pIC50 (U-87 MG): 7.32; pIC50 (Vero): 7.52
CCc1cc2c3c(N)nc(N)nc3ccc2n1C(C)(C)C,> 0.1 µg/mL,–,8.89,–,–
CCC(CC)n1c(C(C)C)cc2c3c(N)nc(N)nc3ccc21,> 0.1 µg/mL,> 10.30,9.12,13.00,–

# More lines, main results first:
MIC (Candida albicans),pKi (Dihydrofolate reductase [1]),pIC50 (HCT-8 [2]),pKi (Dihydrofolate reductase [4]),Structure (SMILES),other results
> 0.1 µg/mL,9.42,7.28,–,CCCCc1cc2c3c(N)nc(N)nc3ccc2n1C(C)(C)C,–
0.2 µg/mL,9.48,9.23,11.00,CCc1cc2c3c(N)nc(N)nc3ccc2n1CC,–
0.1 µg/mL,9.19,8.51,10.62,CCCc1cc2c3c(N)nc(N)nc3ccc2n1CC,–
0.1 µg/mL,8.89,8.10,10.54,CCc1cc2c3c(N)nc(N)nc3ccc2n1C,–
0.1 µg/mL,9.48,8.85,> 11.70,CCn1c(C(C)C)cc2c3c(N)nc(N)nc3ccc21,–
0.05 µg/mL,> 10.22,8.89,12.70,CC(C)n1c(C(C)(C)C)cc2c3c(N)nc(N)nc3ccc21,–
0.1 µg/mL,–,7.07,10.06,Cc1cc2c3c(N)nc(N)nc3ccc2n1C,–
0.1 µg/mL,> 10.22,9.24,12.70,CCc1cc2c3c(N)nc(N)nc3ccc2n1C(CC)CC,–

# Source: ChEMBL document CHEMBL1129493 (J Med Chem, 1996)
